Several values for one entry are separate records, joined by “and”; a condition that tells them apart may be missing. Equal entries are not always repeated.
Key:
[1] = Lethal dose required to produce 50% lethality in male and female carworth farms CF-1 strain mice weighing 16-25 g administered intraperitoneally; assay type: toxicity, organism-based; conditions: both, CF-1, mouse, in vivo, ip
Method in brief: (§1)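 Four mice per dose level. Drug dissolved in distilled water and suspended in 0.5% carboxymethylcellulose or 0.5% gelatin, with pH adjusted by 1 N HCl or 1 N NaOH where the drug tolerated it. Doses logarithmically spaced, given orally or intraperitoneally. Mice observed 7 days after dosing. LD50 derived by the Bliss method, expressed in mg/kg.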

Monkey [2] = test: Evaluated in normal, fasted monkey for the percentage reduction in blood glucose level as compared to pretreatment blood glucose values at a dose of 60 mg of free base / kg body weight administered orally; assay type: functional, Cercopithecidae
Method in brief: (§2)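 Male and female rhesus monkeys (2–3 kg) were food-deprived, with water, for 18 h. Pretreatment blood was taken from the popliteal vein. Dosing was oral by stomach tube, with repeat sampling 5 h post-dose. Results are percent reduction in blood glucose relative to pretreatment values.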

Monkey [3] = test: Evaluated in normal, fasted monkey for the percentage reduction in blood glucose level as compared to pretreatment blood glucose values at a dose of 70 mg of free base / kg body weight administered orally; assay type: functional, Cercopithecidae; method in brief: as §2
Cavia porcellus [4] = test: Evaluated in normal, fasted guinea pig for the percentage reduction in blood glucose level as compared to pretreatment blood glucose values at a dose of 100 mg of free base / kg body weight administered orally; assay type: functional
Method in brief: (§3)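 Male and female Hartley guinea pigs, 450–500 g, were food-deprived (water allowed) 18 h and split by sex into groups of four. A zero-time blood sample was taken by cardiac puncture, then drug was given, and blood was drawn again 5 h later. Percent reduction in blood glucose is relative to pretreatment values.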

Rattus norvegicus [5] = test: Evaluated in glucose-primed, fasted rat for the percentage reduction in blood glucose level as compared to control groups at a dose of 25 mg of free base / kg body weight administered orally; assay type: functional
Method in brief: (§4)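 Male Sprague–Dawley rats, 140–150 g, groups of six, fasted 16 h. Each rat got 100 mg glucose s.c. in 0.5 mL isotonic NaCl, then the test agent at once orally as an aqueous carboxymethylcellulose suspension (0.5 mL); controls got vehicle. At 2 h, under light ether, blood was taken by cardiac puncture. Glucose was read by Autoanalyzer (Hoffman method). Values are percent difference from vehicle controls.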

Rattus norvegicus [6] = test: Evaluated in glucose-primed, fasted rat for the percentage reduction in blood glucose level as compared to control groups at a dose of 10 mg of free base / kg body weight administered orally; assay type: functional; method in brief: as §4
Rattus norvegicus [7] = test: Evaluated in alloxanized, diabetic rat for the percentage reduction in blood glucose level as compared to pretreatment blood glucose values at a dose of 200 mg of free base / kg body weight administered orally; assay type: functional
Method in brief: (§5)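 Three days later, rats positive for urine glucose (reagent strip) formed groups of six. Tail-vein blood was taken before oral dosing and again at 5 h. Percent reduction is versus pretreatment glucose.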

Monkey [8] = test: Evaluated in normal, fasted monkey for the percentage reduction in blood glucose level as compared to pretreatment blood glucose values at a dose of 50 mg of free base / kg body weight administered orally; assay type: functional, Cercopithecidae; method in brief: as §2
Rattus norvegicus [9] = test: Evaluated in alloxanized, diabetic rat for the percentage reduction in blood glucose level as compared to pretreatment blood glucose values at a dose of 100 mg of free base / kg body weight administered orally; assay type: functional; method in brief: as §5
Rattus norvegicus [10] = test: Evaluated in glucose-primed, fasted rat for the percentage reduction in blood glucose level as compared to control groups at a dose of 50 mg of free base / kg body weight administered orally; assay type: functional; method in brief: as §4
Rattus norvegicus [11] = test: Evaluated in glucose primed, adrenalectomized rat for the percentage reduction in blood glucose level as compared to pretreatment blood glucose values at a dose of 25 mg of free base / kg body weight administered orally; assay type: functional
Method in brief: (§6)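 Male Sprague–Dawley rats were adrenalectomized 7 days before testing, fasted 16 h, and given 100 mg glucose s.c. per rat. Drug was given orally at once; controls received an equal volume of saline. Blood was taken by cardiac puncture after 2 h. Percent reduction in blood glucose is versus pretreatment values.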

Rattus norvegicus [12] = test: Compound was evaluated for the blood sugar lowering (hypoglycemic activity ) in the glucose-primed rat at a dose of 50 mg of base/kg; assay type: functional; method in brief: as §4
[13] = (§7) Lethal dose required to produce 50% lethality in male and female carworth farms CF-1 strain mice weighing 16-25 g administered orally; conditions: both, CF-1, in vivo, po
Monkey [14] = test: Evaluated in normal, fasted monkey for the percentage reduction in blood glucose level as compared to pretreatment blood glucose values at a dose of 25 mg of free base / kg body weight administered orally; assay type: functional, Cercopithecidae; method in brief: as §2
Cavia porcellus [15] = test: Evaluated in normal, fasted guinea pig for the percentage reduction in blood glucose level after 5 hr as compared to pretreatment blood glucose values at a dose of 150 mg of free base / kg body weight administered orally; assay type: functional; method in brief: as §3
Cavia porcellus [16] = test: Evaluated in normal, fasted guinea pig for the percentage reduction in blood glucose level after 5 hr as compared to pretreatment blood glucose values at a dose of 160 mg of free base / kg body weight administered orally; assay type: functional; method in brief: as §3
Cavia porcellus [17] = test: Evaluated in normal, fasted guinea pig for the percentage reduction in blood glucose level after 5 hr as compared to pretreatment blood glucose values at a dose of 100 mg of free base / kg body weight administered orally; assay type: functional; method in brief: as §3
Rattus norvegicus [18] = test: Evaluated in glucose-primed, fasted rat for the percentage reduction in blood glucose level after 2 hr as compared to control groups at a dose of 500 mg of free base / kg body weight administered orally; assay type: functional; method in brief: as §4
Cavia porcellus [19] = test: Evaluated in normal, fasted guinea pig for the percentage reduction in blood glucose level after 5 hr as compared to pretreatment blood glucose values at a dose of 125 mg of free base / kg body weight administered orally; assay type: functional; method in brief: as §3
Rattus norvegicus [20] = test: Evaluated in glucose-primed, fasted rat for the percentage reduction in blood glucose level after 2 h as compared to control groups at a dose of 25 mg of free base / kg body weight administered orally; assay type: functional; method in brief: as §4
Rattus norvegicus [21] = test: Evaluated in glucose-primed, fasted rat for the percentage reduction in blood glucose level after 2 hr as compared to control groups at a dose of 250 mg of free base / kg body weight administered orally; assay type: functional; method in brief: as §4
Rattus norvegicus [22] = test: Evaluated in glucose primed, adrenalectomized rat for the percentage reduction in blood glucose level after 2 hr as compared to pretreatment blood glucose values at a dose of 20 mg of free base / kg body weight administered orally; assay type: functional; method in brief: as §6
Rattus norvegicus [23] = test: Evaluated in glucose primed, adrenalectomized rat for the percentage reduction in blood glucose level after 2 hr as compared to pretreatment blood glucose values at a dose of 10 mg of free base / kg body weight administered orally; assay type: functional; method in brief: as §6
Monkey [24] = test: Evaluated in normal, fasted monkey for the percentage reduction in blood glucose level after 5 hr as compared to pretreatment blood glucose values at a dose of 20 mg of free base / kg body weight administered orally; assay type: functional, Cercopithecidae; method in brief: as §2
Rattus norvegicus [25] = test: Evaluated in glucose-primed, fasted rat for the percentage reduction in blood glucose level after 2 hr as compared to control groups at a dose of 10 mg of free base / kg body weight administered orally; assay type: functional; method in brief: as §4
Monkey [26] = test: Evaluated in normal, fasted monkey for the percentage reduction in blood glucose level after 5 hr as compared to pretreatment blood glucose values at a dose of 40 mg of free base / kg body weight administered orally; assay type: functional, Cercopithecidae; method in brief: as §2
[27] = as §7; assay type: toxicity, organism-based; conditions: both, CF-1, mouse, in vivo, po; method in brief: as §1
Rattus norvegicus [28] = test: Evaluated in glucose-primed, fasted rat for the percentage reduction in blood glucose level as compared to control groups at a dose of 100 mg of free base / kg body weight administered orally; assay type: functional; method in brief: as §4
Rattus norvegicus [29] = test: Evaluated in glucose-primed, fasted rat for the percentage reduction in blood glucose level as compared to control groups at a dose of 150 mg of free base / kg body weight administered orally; assay type: functional; method in brief: as §4
Cavia porcellus [30] = test: Evaluated in normal, fasted guinea pig for the percentage reduction in blood glucose level as compared to pretreatment blood glucose values at a dose of 100 mg of free base / kg body weight administered orally
Rattus norvegicus [31] = test: Blood sugar lowering (hypoglycemic activity) in the glucose-primed rat at a dose of 100 mg/kg; Decrease in blood sugar level.; assay type: functional; method in brief: as §4
Rattus norvegicus [32] = test: Evaluated in alloxanized, diabetic rat for the percentage reduction in blood glucose level as compared to pretreatment blood glucose values at a dose of 150 mg of free base / kg body weight administered orally; assay type: functional; method in brief: as §5
[33] = Lethality in 50% (LD50) of male and female CF-1 strain mice weighing 16-25g, intraperitoneal administration; assay type: ADME, organism-based; conditions: both, CF-1, mouse, in vivo, ip; method in brief: as §1
Rattus norvegicus [34] = test: Compound was evaluated for the blood sugar lowering (hypoglycemic activity) in the glucose-primed rat at a dose of 100 mg/kg; Increase in blood sugar level.; assay type: functional; method in brief: as §4
[35] = Dose that produces lethality in 50% (LD50) of male and female carworth farms CF-1 strain mice weighing 16-25 g oral (po) route of administration; assay type: ADME, organism-based; conditions: both, CF-1, mouse, in vivo; method in brief: as §1

Question: Which results are given for `Br.CC(C)N(CCCOc1ccc(N/C(=N\c2ccccc2)c2ccccc2)cc1)C(C)C`?
Answer: LD50 [1]: 140 mg/kg; Reduction (Monkey [2]): 32.3%; Reduction (Monkey [3]): 39%; Reduction (Cavia porcellus [4]): 33.5% and 20%; Reduction (Rattus norvegicus [5]): 21.2%; Reduction (Rattus norvegicus [6]): 10.9%; Reduction (Rattus norvegicus [7]): 21.5%; Reduction (Monkey [8]): 26.5%; Reduction (Rattus norvegicus [9]): 15%; Reduction (Rattus norvegicus [10]): 32.2%; Reduction (Rattus norvegicus [11]): 30.6%; Change (Rattus norvegicus [12]): 32.2%; LD50 [13]: 347 mg/kg; Reduction (Monkey [14]): 0%

Question: With `Cc1ccc(S(=O)(=O)NC(=O)NN2CCCCCC2)cc1` [TOLAZAMIDE] as the compound, how does the Reduction (Cavia porcellus [15]) read?
Answer: The Reduction was 30.4%.

Question: What about the Reduction (Cavia porcellus [16]) of the same compound?
Answer: The Reduction was 25%.

Question: What about the Reduction (Cavia porcellus [17]) of the same compound?
Answer: Its Reduction is 33.5%.

Question: And the Reduction (Rattus norvegicus [18])?
Answer: Its Reduction is 51.1%.

Question: What about the Reduction (Cavia porcellus [19]) of the same compound?
Answer: Its Reduction is 26.7%.

Question: And the Reduction (Rattus norvegicus [9])?
Answer: Its Reduction is 0%.

Question: And the Reduction (Rattus norvegicus [20])?
Answer: The Reduction was 50%.

Question: And the Reduction (Rattus norvegicus [21])?
Answer: Its Reduction is 42.9%.

Question: What about the Reduction (Rattus norvegicus [22]) of the same compound?
Answer: Its Reduction is 85.6%.

Question: What about the Reduction (Rattus norvegicus [23]) of the same compound?
Answer: Its Reduction is 75.8%.

Question: And the Reduction (Monkey [24])?
Answer: Its Reduction is 11%.

Question: What about the Reduction (Rattus norvegicus [25]) of the same compound?
Answer: Its Reduction is 28.1%.

Question: And the Reduction (Monkey [26])?
Answer: The Reduction was 26.7%.

Question: For `Br.CC(C)N(CCOc1ccc(N/C(=N\c2ccccc2)c2ccccc2)cc1)C(C)C`, which LD50 [1] is on record?
Answer: Its LD50 is 273 mg/kg.

Question: What about the Reduction (Monkey [2]) of the same compound?
Answer: Its Reduction is 45%.

Question: And the LD50 [27]?
Answer: Its LD50 is 900 mg/kg.

Question: And the Reduction (Monkey [8])?
Answer: Its Reduction is 31.9%.

Question: And the Reduction (Rattus norvegicus [9])?
Answer: The Reduction was 16.5%.

Question: What about the Reduction (Rattus norvegicus [10]) of the same compound?
Answer: Its Reduction is 12.9%.

Question: And the Reduction (Rattus norvegicus [11])?
Answer: Its Reduction is 33.4%.

Question: And the Reduction (Rattus norvegicus [28])?
Answer: Its Reduction is 31.2%.

Question: What about the Reduction (Rattus norvegicus [29]) of the same compound?
Answer: The Reduction was 32%.

Question: What about the Reduction (Cavia porcellus [30]) of the same compound?
Answer: Its Reduction is 10.6%.

Question: And the Reduction (Monkey [14])?
Answer: Its Reduction is 0%.

Question: What about the Change (Rattus norvegicus [31]) of the same compound?
Answer: The Change was 31.2%.

Question: And the Reduction (Rattus norvegicus [32])?
Answer: Its Reduction is 37.3%.

Question: What does the source list for `Br.c1ccc(/N=C(\Nc2ccc(OCCN3CCCC3)cc2)c2ccccc2)cc1`?
Answer: LD50 [33]: 117 mg/kg; Change (Rattus norvegicus [34]): 35%; LD50 [35]: 500 mg/kg
